From article PMC3163154 (Molecular pharmaceutics, 2011)

How the values were obtained:
LNCaP cells [1] = assay: Immunostaining of LNCaP cells with biotinylated peptides; format: binding
How it was run: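 LNCaP cells were fixed in ice-cold acetone/methanol (1/1) for 10 min and blocked with 1% BSA for 1 h. Biotinylated peptide was applied for 1 h in TBST (0.1% Tween-20, 0.1 M Tris-Cl, pH 7.4). After washing, streptavidin-FITC was added for 20 min and nuclei were counterstained. Cells were imaged by fluorescence microscopy at 200x.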

LNCaP cells [2] = assay: In vitro competitive receptor binding assay; format: cell-based; details: pre-incubation with Ac-KCCYSL 1 hour, then KCC-TGX 30 minutes
How it was run: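 LNCaP cells were plated at 2×10⁴ cells/well for 12 h and PBS-washed. They were pre-incubated 1 h at 37°C with the HER2-targeting peptide at the indicated concentrations, then exposed to test conjugate for 30 min. Cells were washed, freeze-thaw lysed, NaOH-hydrolysed 1 h to release parent drug, and extracted with ethyl acetate using an internal standard. Drug was quantified by LC-MS/MS and normalised to BCA protein. n=3.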

LNCaP cells [3] = assay: Cytotoxicity assay; format: cell-based; details: read-out: IC50 in LNCaP cells; LNCaP (PTEN-null), 72 hours, MTT assay
DU145 cells = assay: Cytotoxicity assay; format: cell-based; details: read-out: IC50 in DU145 cells; DU145 (PTEN-wild), 72 hours, MTT assay
How it was run: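 DU145 cells were seeded at 3×10³ cells/well, a lower density than LNCaP owing to fast growth. After 24 h, test compound was added and cells were incubated 72 h at 37°C. Relative cell number was measured by MTT. IC50 was obtained by fitting a concentration-response curve.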

PI3Kβ = details: selectivity; cited from earlier work
LNCaP cells [4] = assay: Androgen induced proliferation assay; format: cell-based; details: R1881-containing serum-free medium, 3 days, compared with TGX-221
How it was run: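 LNCaP cells were seeded 12 h before assay. Medium was switched to serum-free medium containing 1 nM R1881 (synthetic androgen), then test compound was added. After 72 h incubation, proliferation was read by Alamar Blue assay. Mean ± SD, n=3.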

[5] = test system: androgen response element (ARE-LUC) reporter in LNCaP cells; assay: Androgen induced gene expression assay; format: cell-based; details: R1881 1.0 nM, 24 hours, compared with TGX-221
How it was run: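 LNCaP cells in 6-well plates were transfected the next day with 1.0 μg ARE-LUC plasmid using Lipofectamine. After 24 h, medium was changed to RPMI-1640 with 2% FBS and 1.0 nM R1881, test compound was added, and cells were incubated 24 h. Cells were PBS-washed and lysed, and luciferase activity was normalised to BCA total protein. Mean ± SD, n=3.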

LNCaP cells [6] = assay: Cellular uptake study; format: cell-based; details: 0.5 μM, 1 hour incubation

Q: For DPRATPGSK, which “fluorescence on LNCaP cells (streptavidin-FITC staining)” value (LNCaP cells [1]; control peptide, concentration increased to 100 μM (data not shown)) is on record?
A: No significant fluorescence

Q: With KCCYSL as the compound, how does the “binding on LNCaP cells (streptavidin-FITC staining)” value (LNCaP cells [1]; C-terminus biotinylated peptide, 10 μM) read?
A: high-affinity binding

Q: Which “uptake by LNCaP cells after pre-incubation with the HER2-specific ligand” value (LNCaP cells [2]) does the source give for Ac-KCCYSL here?
A: significantly inhibited

Q: Which results are given for Cc1cc(C(C)Nc2ccccc2)c2nc(N3CCOCC3)cc(=O)n2c1 (stereo not shown) [TGX-221]?
A: IC50 (LNCaP cells [3]): 1070 nM; IC50 (DU145 cells): > 100000 nM; inhibition effect on PI3Kβ over PI3Kα (PI3Kβ): about 1000 fold; inhibition effect on PI3Kβ over PI3Kγ (PI3Kβ): about 1000 fold; inhibition effect on PI3Kβ over PI3Kδ (PI3Kβ): ~20 fold

Q: Which IC50 (LNCaP cells [3]) does the source give for Cc1cc(C(C)N(CCO)c2ccccc2)c2nc(N3CCOCC3)cc(=O)n2c1 (stereo not shown) [TGX-D1] here?
A: 2670 nM

Q: What about the IC50 (DU145 cells) of the same compound?
A: > 100000 nM

Q: What about the “inhibition of androgen-induced cell proliferation” value (LNCaP cells [4]) of the same compound?
A: comparable effects

Q: And the “inhibition of androgen-induced gene expression” value [5]?
A: comparable effects

Q: What about the “cellular uptake in LNCaP cells” value (LNCaP cells [6]) of the same compound?
A: low uptake
